The source of these data is ChEMBL document CHEMBL1129573, “Structure-activity relationships in a series of substituted indolocarbazoles: topoisomerase I and protein kinase C inhibition and antitumoral and antimicrobial properties” (J Med Chem, 1996).

Converted amounts (≈) assume the structure as drawn. “And” between values parts separate entries of the source, which are not always exact repeats. Identical values can stand only once. A value given as a limit tells only on which side of the number the result lay.

The subject of one assay is Bacillus cereus. As to the kind of experiment: Antimicrobial activity on Bacillus cereus. The format is functional.
A short description of assay [1]: Inhibition of Protein Kinase A (PKA). A digest of the protocol: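 PKA (1 μg/mL) phosphorylating histone IIa (1 mg/mL) with 10 μM ATP plus [γ32P]ATP, 5 mM MgCl2, 50 mM Tris pH 7.0, at 30 °C for 12 min. Stopped with 12% TCA with BSA carrier, reprecipitated. 32P incorporated into histone counted by scintillation; triplicate.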
Assay [2] addresses Protein kinase C alpha type (Homo sapiens, UniProt P17252). Put plainly: Inhibition of Protein Kinase C(PKC). In a few lines: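 Procedure a: PKC (0.5 μg/mL) with histone IIIs (2.4 mg/mL), 10 μM ATP plus [γ32P]ATP, 10 mM MgCl2, 0.1 mM CaCl2, phosphatidylserine and diacylglycerol (10 mg/mL each), 50 mM Tris pH 7.5, at 30 °C for 12 min. TCA precipitation, histone-bound 32P counted by scintillation; triplicate.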

The next assay deals with P388. Put plainly: Antiproliferative activity against P388 Murine Leukemia cells. The format is functional, cell-based. Particulars: Mus musculus.
The test system of assay [3] is DNA topoisomerase II (Bos taurus). As to the kind of experiment: Inhibitory activity towards Topoisomerase 2 from calf thymus.
For assay [4], the system named is DNA topoisomerase I (Bos taurus). As to the kind of experiment: Inhibitory activity towards Topoisomerase 1 from calf thymus.
Assay [5] deals with B16. As to the kind of experiment: Antiproliferative activity against B16 mouse melanoma cells. The format is functional, cell-based. In a few lines:
(§1)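 B16 mouse melanoma cells (EMEM, 10% FCS, 37 °C, 5% CO2) plated at 200 cells/dish, adhered 20 h, then exposed 24 h to increasing drug concentrations. Drug medium removed, PBS wash, 12 days regrowth in fresh medium.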

Assay [6] deals with Mus musculus. As to the kind of experiment: Antitumor activity against mice with B16 melanoma was assessed from the ratio of median survival time of treated animals (T) to controls animals, at 16 mg/Kg. Format: functional. In a few lines:
(§2)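 Male B6D2F1 mice given 0.5 × 10⁶ B16 melanoma cells subcutaneously on the dorsum on day 0 (cells maintained in MEM culture). Drug given intraperitoneally on days 1, 5 and 9. Controls received DMSO–olive oil solvent. Six mice per treated group, 12 controls. Median survival time compared with controls, reported as oncostatic index T/C × 100.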

Assay [7] concerns Mus musculus. Put plainly: Antitumor activity against mice with B16 melanoma was assessed from the ratio of median survival time of treated animals (T) to controls animals, at 2 mg/Kg. The format is functional. In a few lines:
as §2

Assay [8] relates to Mus musculus. Put plainly: Antitumor activity against mice with B16 melanoma was assessed from the ratio of median survival time of treated animals (T) to controls animals, at 64 mg/Kg. Format: functional. In a few lines: as §2
In assay [9] the test system is Mus musculus. As to the kind of experiment: Antitumor activity against mice with P388 leukemia cell was assessed from the ratio of median survival time of treated animals (T) to controls animals, at 16 mg/Kg. Format: functional. In a few lines:
(§3)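 Male B6D2F1 mice injected intraperitoneally with 1×10^6 P388 leukemia cells on day 0 (line kept by weekly intraperitoneal passage in male DBA/2 mice). Drug given intraperitoneally on days 1, 5 and 9. Controls received DMSO–olive oil solvent. Six mice per treated group, 12 controls. Median survival time compared with controls, reported as oncostatic index T/C × 100.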

The subject of assay [10] is Mus musculus. Put plainly: Antitumor activity against mice with P388 leukemia cell was assessed from the ratio of median survival time of treated animals (T) to controls animals, at 2 mg/Kg. Format: functional. A digest of the protocol:
as §3

Assay [11] relates to Mus musculus. Put plainly: Antitumor activity against mice with P388 leukemia cell was assessed from the ratio of median survival time of treated animals (T) to controls animals, at 64 mg/Kg. The format is functional. In a few lines: as §3
Assay [12] relates to Mus musculus. Put plainly: In vivo efficacy study on mice with P388 Leukemia Cells determined after administration of 16 mg/kg/day dosage. The format is functional. A digest of the protocol: as §3
Assay [13] has as its system Mus musculus. As to the kind of experiment: In vivo efficacy study on mice with P388 Leukemia Cells determined after administration of 2 mg/kg/day dosage. Format: functional. In a few lines:
as §3

For assay [14], the system named is Mus musculus. Put plainly: In vivo efficacy study on mice with P388 Leukemia Cells determined after administration of 64 mg/kg/day dosage. The format is functional. In a few lines: as §3
In assay [15] the test system is Mus musculus. Put plainly: In vivo efficacy study on mice with B16 Melanoma cells determined after administration of 2 mg/kg/day dosage. The format is functional, Melanoma cell. In a few lines:
as §2

Assay [16] has as its system Mus musculus. As to the kind of experiment: In vivo efficacy study on mice with B16 Melanoma Cells determined after administration of 64 mg/kg/day dosage. The format is functional. A digest of the protocol:
as §2

Assay [17] deals with Mus musculus. As to the kind of experiment: In vivo efficacy study on mice with B16 Melanoma cells determined after administration of 16 mg/kg/day dosage. The format is functional, Melanoma cell. In a few lines: as §2
The subject of assay [18] is Mus musculus. As to the kind of experiment: In vivo efficacy study on mice with B16 Melanoma cells determined after administration of 64 mg/kg/day dosage. The format is functional, Melanoma cell. A digest of the protocol: as §2
In assay [19] the test system is B16. As to the kind of experiment: Compound was evaluated for antiproliferative activity against B16 mouse melanoma cells *= Partially precipitated in DMSO. Format: functional, cell-based. A digest of the protocol: as §1

With `O=C1NCc2c1c1c3cccc(Cl)c3[nH]c1c1[nH]c3c(Cl)cccc3c21`, the figures for the MIC (with Bacillus cereus; in [3]; in assay [4]) were 6.25 µg/mL (≈ 16.4 µM), above 10 µg/mL and above 10 µg/mL, respectively. Moreover, the IC50 is above 100 µM in [1], above 100 µM in [2] and 3.5 µM in the assay with P388.

On to `O=C1c2c(c3c4ccccc4[nH]c3c3[nH]c4ccccc4c23)C(=O)N1O`, for which the IC50 is 4.6 µM in the assay on B16 [5], 41.5 µM in assay [1], 79.2 µM in [2] and above 10 µM in the assay with P388. For the same molecule, the MIC is above 50 µg/mL with Bacillus cereus, above 10 µg/mL in assay [3] and above 10 µg/mL in assay [4]. Also, the “T/C x100” value is 128 with Mus musculus [6]; 112 in the assay with Mus musculus [7]; 112 in the assay with Mus musculus [8]; 100 with Mus musculus [9]; 104 in the assay with Mus musculus [10]; 100 with Mus musculus [11]. Moreover, the “Mean survival in days” value in the assay with Mus musculus [12] stood at 11; with Mus musculus [13], 11.5; in the assay with Mus musculus [14] it was 11; in the assay on Mus musculus [15] it was 27.5; in the assay on Mus musculus [16] it was 27.5; with Mus musculus [17], 31.5.

Consider `O=C1NC(O)c2c1c1c3cccc(Cl)c3[nH]c1c1[nH]c3c(Cl)cccc3c21` (stereo unspecified), for which the 50% inhibitory concentration (IC50) is 8.4 µM in the assay with B16 [5], above 100 µM in assay [1], above 100 µM in assay [2] and 9 µM with P388. Moreover, the MIC is above 50 µg/mL against Bacillus cereus, above 10 µg/mL in [3] and above 10 µg/mL in [4].

Take `O=C1NCc2c1c1c3ccccc3[nH]c1c1[nH]c3ccccc3c21` [STAUROSPORINONE]: the IC50 in the assay on B16 [5] was 4.8 µM; in assay [1], 25.7 µM; in the assay with P388, 4 µM. The molecule further had an MIC against Bacillus cereus above 50 µg/mL. Further, the “T/C x100” value amounted to 122 in the assay on Mus musculus [6]; 94 with Mus musculus [7]; 106 in the assay on Mus musculus [8]; 100 in the assay on Mus musculus [9]; 100 in the assay with Mus musculus [10]; 104 in the assay with Mus musculus [11]. In addition, the “Mean survival in days” value with Mus musculus [12] was 11; in the assay on Mus musculus [13], 11; with Mus musculus [14], 11.5; in the assay with Mus musculus [15], 23; in the assay with Mus musculus [18] it was 26; in the assay on Mus musculus [17], 30.

In the case of `O=C1NC(=O)c2c1c1c3cccc(Cl)c3[nH]c1c1[nH]c3c(Cl)cccc3c21`, the IC50 in the assay on B16 [5] is 24 µM; in [1], above 100 µM; in [2], above 100 µM; with P388, above 10 µM. Besides, in the assay on Bacillus cereus, the MIC is above 50 µg/mL.

`CO[C@H]1[C@H](O)[C@@H](O)[C@H](n2c3ccccc3c3c4c(c5c6ccccc6[nH]c5c32)C(=O)NC4=O)O[C@@H]1CO`: the IC50 in the assay with B16 [5] is 17.5 µM; in assay [1], above 100 µM; in [2] it was above 100 µM; with P388, 3.5 µM. Further, the MIC was above 50 µg/mL in the assay with Bacillus cereus, above 10 µg/mL in [3] and 1 µg/mL (≈ 1.99 µM) in assay [4].

With `NNC(=O)NN1C(=O)c2c(c3c4ccccc4[nH]c3c3[nH]c4ccccc4c23)C1=O`, the IC50 was 75 µM in the assay with B16 [19], 78 µM in assay [2] and above 10 µM in the assay on P388. The molecule also yielded an MIC with Bacillus cereus of 50 µg/mL (≈ 126 µM).

As for `COC1C(CO)OC(n2c3c(Cl)cccc3c3c4c(c5c6cccc(Cl)c6[nH]c5c32)CNC4=O)C(O)C1O` (stereo unspecified), the concentration for half-maximal inhibition (IC50) is above 125 µM in the assay on B16 [5], above 100 µM in assay [1], 28.8 µM in assay [2] and 3 µM in the assay on P388. The results for the MIC (with Bacillus cereus; in [3]; in [4]) were 3.1 µg/mL (≈ 5.57 µM), above 10 µg/mL and 1 µg/mL (≈ 1.8 µM), respectively.

As to `CO[C@H]1[C@H](O)[C@@H](O)[C@H](n2c3c(Cl)cccc3c3c4c(c5c6cccc(Cl)c6[nH]c5c32)C(=O)NC4=O)O[C@@H]1CO` [REBECCAMYCIN], the IC50 in the assay with B16 [5] was 0.48 µM; in assay [1], above 100 µM; in the assay with P388 it was 0.3 µM. The same molecule returned an MIC with Bacillus cereus of 6.25 µg/mL (≈ 11 µM). Further, the “T/C x100” value is 112 with Mus musculus [6]; 124 in the assay with Mus musculus [7]; 106 with Mus musculus [8]; 150 with Mus musculus [9]; 136 in the assay on Mus musculus [10]; 164 with Mus musculus [11]. Besides, the “Mean survival in days” value in the assay with Mus musculus [12] is 16.5; in the assay with Mus musculus [13], 15; with Mus musculus [14], 18; with Mus musculus [15], 30.5; in the assay on Mus musculus [17], 27.5 and 26.

The IC50 is the midpoint of a concentration-inhibition curve. Lower therefore signals inhibition by little substance.
